PostGolgi ctrl: growth of the yeast control strain, post-Golgi counter-screen | efflux-deficient yeast background strain, growth absorbance A615, 16 h | AID 738 | inhibition, % at 10 µM | actives 5% (n = 98,000)
Yeast lifespan up: extends the lifespan of yeast | inhibition of the nicotinamide effect, % at 10 µM | S. cerevisiae growth with nicotinamide, OD615; deaD strain in restrictive glucose medium | actives 0.68% (n = 130,000);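 active = inhibition above a set limit, placed 3 SD over the median of all compounds, cut at about 26% in these data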
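Assay system: engineered S. cerevisiae DeaD replicative-lifespan strain, galactose-grown log-phase cells; medium: restrictive CSMM-D dextrose medium; also added: nicotinamide, 1.5 mM, co-present with compound; schedule: 48 h compound exposure at 30 °C, humidified; detection: absorbance at 615 nm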
Yeast growth inh: reduces growth of yeast BB579 in restrictive medium; S. cerevisiae BB579 growth, OD615, 48 h; inhibition, % at 10 µM; actives 0.51% (n = 140,000);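 active = inhibition above a set limit, 3 SD over the mean compound inhibition, cut at about 44% in these data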
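Test system: S. cerevisiae DeaD strain BB579 yeast; Medium: restrictive CSMM-D medium; Compound: one dose, 10 µM compound with 0.25% DMSO; Incubation: 4 h cell preincubation, 48 h compound exposure, 30 °C humidified; Signal: OD at 615 nm; Benchmarks: amphotericin B at 10 µg/mL as positive control.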
PostGolgi yeast: growth inhibition of a yeast mutant, post-Golgi transport screen; post-Golgi transport phenotypic cell assay; inhibition, % at 10 µM; actives 0.9% (n = 98,000);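 note: yeast cells grown in 1536-well plates; yeast grown about 18 h at 30C before absorbance read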
Each line names hits and unclear results; the compound was inactive in the other large screens. Shown is part of a subset that was picked to be rich in hits. Cut-off read from the data, not from the text of the source, unless noted: active = inhibition above about 30%; inactive = the rest.

Cc1onc(-c2ccccc2Cl)c1C(=O)Nc1nnc(-c2ccc(F)cc2)s1	PostGolgi ctrl 35
Oc1cc(-c2ccccc2)c2ccccc2c1	Yeast growth inh 97 (no result: PostGolgi ctrl, PostGolgi yeast)
CCOC(=O)c1c(-c2ccc(C)o2)csc1NC(=O)CSc1ncn[nH]1	PostGolgi ctrl 34
O=c1[nH]c(=O)n(CCOc2ccc(Cl)cc2)cc1Br	none
CC1(c2ccc(Cl)cc2)NC(=O)N(CC(=O)N2CCCC2)C1=O (configuration not stated)	none
COc1cc(Br)cc(-c2nc3c(c(=O)[nH]c(=O)n3Cc3ccccc3)n2C)c1O	Yeast lifespan up 63
Cc1ccc(N=C(c2cccs2)N2CCOCC2)cc1	none
Cc1sc(NC(=O)CN2CCOCC2)c(C(=O)c2ccccc2)c1C	PostGolgi yeast 35
COc1cc(C(=O)Nc2sc3c(c2C#N)CCN(C(C)=O)C3)cc(OC)c1OC	PostGolgi ctrl 31
CN(c1ccccc1)c1nc2ccsc2c(=O)s1	Yeast lifespan up 88
CC(=NCCc1c(C)[nH]c2ccc(C)cc12)C1=C(O)CC(c2ccccc2)CC1=O (configuration not stated)	Yeast lifespan up 58 (no result: PostGolgi ctrl, PostGolgi yeast)
Cc1ccc(NC(=O)c2ccc3c(c2)OCCO3)cc1S(=O)(=O)Nc1cccc(Cl)c1	none (no result: PostGolgi ctrl, PostGolgi yeast)
O=C(CSCc1cccc(Br)c1)N1CCOCC1	none
O=C(c1ccccn1)c1cc2ccccc2n1S(=O)(=O)c1ccccc1	none (no result: PostGolgi ctrl, PostGolgi yeast)
CN(C)c1ccc(/C=N/N2C(=S)SC(C)(C)C2N(O)C(=O)Nc2ccc([N+](=O)[O-])cc2)cc1 (configuration not stated)	none
CN(C)/C=C/C(=O)c1cccc(Cl)c1	PostGolgi ctrl 45
Cc1nc(Nc2ccc(Cl)c(Cl)c2)sc1C(=O)Nc1ccccc1	Yeast growth inh 79 (no result: PostGolgi ctrl, PostGolgi yeast)
O=C(Nc1ccc(OCC(F)(F)C(F)F)c(C(F)(F)F)c1)c1ccccc1O	PostGolgi ctrl 85
O=c1cc2c(nn1Cc1c(Cl)cccc1Cl)-c1ccccc1CC2	PostGolgi ctrl 31.8
O=C(O)c1c[nH]c(=S)n1-c1ccc(F)cc1	Yeast lifespan up 103
COc1cc2c(cc1OC)C(c1ccc(-c3ccc(Cl)cc3Cl)o1)=NCC2	none
CCOc1cccc(-c2nnc3n2N=C(c2cc(OC)ccc2OC)CS3)c1	PostGolgi ctrl 58
Fc1cccc2sc(Nc3nnc(-c4ccco4)o3)nc12	Yeast lifespan up 94
COc1cccc(C2=Nn3c(nnc3-c3ccccc3O)SC2)c1	none
Clc1ccc(CSc2nnc(-c3ccccn3)n2Cc2ccco2)c(Cl)c1	PostGolgi ctrl 52
COc1ccc(NC(=O)Nc2cc(C)ccc2OC)cc1	none
Cn1c(C(C#N)C(=O)Cc2cccc3ccccc23)nc2ccccc21 (configuration not stated)	none
CCO/C(C)=N/n1c2nc3ccccc3nc2c2c(=O)n(Cc3ccccc3Cl)c(C)nc21	none
CCCCCCCCOC(=O)C1=C(C)Nc2nnnn2C1c1cccs1 (configuration not stated)	PostGolgi ctrl 79
Cc1ccc(-n2c(C)cc(C(=O)COC(=O)c3ccc[nH]c3=O)c2C)cc1C	Yeast growth inh 99 (no result: PostGolgi ctrl, PostGolgi yeast)
Cc1onc(-c2ccccc2)c1C(=O)Nc1nc(-c2cc(F)ccc2F)cs1	none
CCCSc1nnc2n(C)c(=O)c3c4c(sc3n12)CCC4	none
COC(=O)c1ccc(Sc2ccccn2)c([N+](=O)[O-])c1	none (no result: PostGolgi ctrl, PostGolgi yeast)
O=C(Nc1ccccc1Cl)c1ccccc1Cl	none
Cn1c(C(C#N)C(=O)c2ccco2)nc2ccccc21 (configuration not stated)	Yeast growth inh 64
Cc1ccc(N(C)C(=O)N2CCN(c3ccccn3)CC2)cc1	none
Cc1cc(C(=O)NCc2ccco2)no1	PostGolgi yeast 30
COc1ccccc1OCc1ccc(C(=O)Nc2ccncc2)o1	none
O=C(N/N=C\c1cccc([N+](=O)[O-])c1O)C1COc2ccccc2O1 (configuration not stated)	Yeast growth inh 64 (no result: PostGolgi ctrl, PostGolgi yeast)
Cn1c(SC/C=C/c2ccccc2)nnc1-c1ccco1	PostGolgi ctrl 30
COC(=O)/C(=C/c1c[nH]c2ccccc12)[N+](=O)[O-]	Yeast lifespan up 26
O=C1CCCc2ccccc2N1Cc1cccc(Cl)c1	none
CCCCN(C(=O)CSc1nnc(Nc2ccc(C)c(C)c2)s1)c1c(N)n(Cc2ccccc2)c(=O)[nH]c1=O	PostGolgi ctrl 37.2
O=C1CN(C(=O)c2cc(Br)c(Br)s2)c2ccccc2N1	PostGolgi ctrl 37
O=C(CSCc1ccc(Cl)cc1)NCc1ccc2c(c1)OCO2	none
Cc1cc(C)cc(NC(=S)N2CCN(CCO)CC2)c1	none (no result: PostGolgi ctrl, PostGolgi yeast)
Cc1ccc(C)c(NC(=O)CCc2ccc(S(=O)(=O)NC3CCCCC3)cc2)c1	none
COc1ccccc1-c1nnc2sc(COc3ccccc3)nn12	none (no result: PostGolgi ctrl, Yeast lifespan up, PostGolgi yeast)
Cc1ccc(NC(=O)C2C(=O)N(C)c3ccccc32)cc1 (configuration not stated)	Yeast lifespan up 28 (no result: PostGolgi ctrl, PostGolgi yeast)
O=C(C1CCN(S(=O)(=O)N2CCOCC2)CC1)N1CCOCC1	PostGolgi ctrl 31
CC(C(=O)Nc1sc2c(c1C#N)CCCCC2)N1C(=O)c2ccccc2C1=O (configuration not stated)	none (no result: PostGolgi ctrl, PostGolgi yeast)
c1csc(CNCCCN2CCOCC2)c1	PostGolgi ctrl 31
O=C(c1c(F)c(F)c(F)c(F)c1F)N1CCN(c2cccc(C(F)(F)F)c2)CC1	none
O=C1CC(c2ccco2)Cc2nc(N3CCc4ccccc4C3)ncc21 (configuration not stated)	PostGolgi ctrl 42
CCCCc1ccc(NC(=S)Nc2cccnc2)cc1	none (no result: PostGolgi ctrl, PostGolgi yeast)
Cc1c(-c2ccccc2)nc2ccccc2c1C(=O)OCC(=O)Nc1ncc(C(F)(F)F)cc1Cl	none (no result: PostGolgi ctrl, PostGolgi yeast)
CC(/C=C/C=C/c1ccccc1)=N/NC(=O)CNc1ccc(C)cc1	none
O=C(NCC(=O)N(Cc1ccccc1)C(C(=O)NC1CCCC1)c1ccco1)c1ccco1 (configuration not stated)	none
CC1(C)C(=O)OC(c2ccco2)C(C)(C)C1=O (configuration not stated)	none
CCOC(=O)c1c(-c2ccccc2)csc1NC(=O)CSc1nnnn1C	PostGolgi ctrl 38
Cc1cc(/C=N/n2cnnc2)c(C)n1-c1ccc(OCc2ccccc2F)cc1	PostGolgi ctrl 64.6
Cc1ccc(CC(=O)N2CCN(c3cccc(C(F)(F)F)c3)CC2)cc1	none
COc1ccc2c(CC(=O)NCc3ccc4c(c3)OCO4)coc2c1	none
N#CC(c1ccc(Cl)cc1)c1ccc2c(C(F)(F)F)cc(C(F)(F)F)nc2n1 (configuration not stated)	PostGolgi ctrl 91, PostGolgi yeast 82
Cc1nc(NC(=O)c2ccccc2)sc1-c1csc(NCc2ccccc2)n1	PostGolgi yeast 67
Nc1n[nH]c(-c2ccccc2[N+](=O)[O-])n1	none (no result: PostGolgi ctrl, PostGolgi yeast)
CCCCCCOC(=O)Cc1c(C)nc(-c2ccccc2)[nH]c1=O	PostGolgi ctrl 34.1
Cc1cccc(Nc2ncccc2C(=O)NCc2cccs2)c1C	PostGolgi ctrl 34
Cn1c(=O)c2c(SCc3cccnc3)nc(CC(C)(C)C)nc2n(C)c1=O	PostGolgi ctrl 54.0
CC1(C)CC(=O)C(C(c2cccc([N+](=O)[O-])c2)C2C(=O)CC(C)(C)CC2=O)C(=O)C1	Yeast lifespan up 27.2 (no result: PostGolgi ctrl, PostGolgi yeast)
